The source of these data is ChEMBL document CHEMBL1158354, “Condensed 1,4-dihydropyridines with various esters and their calcium channel antagonist activities” (2009).

The structures appear in SMILES notation. Active and inactive are the calls of the source. The rule behind the calls is not given here.

The species named for assay [1] is Oryctolagus cuniculus. Kind of assay: (§1) Antagonist activity at voltage dependent L-type calcium channel in New Zealand white rabbit sigmoid colon circular smooth muscle strip assessed as relaxation response. In kind it is functional. The method, boiled down: (§2)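 Strips held at 1 g basal tension and equilibrated 60 min in Ca2+-free KHS, with the solution changed every 15 min. Strips were then placed in Ca2+-free, 80 mM K+ solution and contracted by cumulative Ca2+ (2.5, 5, 10 mM). At the contraction plateau, compounds were added cumulatively (10^-8–10^-4 M). Emax and pD2 (−log EC50) were derived from concentration–relaxation curves, n = 6.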

A short description of assay [2]: as §1. In kind it is functional, Oryctolagus cuniculus. The gist of the method: as §2
The nature of assay [3]: (§3) Antagonist activity at voltage dependent L-type calcium channel in New Zealand white rabbit sigmoid colon circular smooth muscle strip assessed as relaxation response relative to papaverine. In kind it is functional. The note with it: Oryctolagus cuniculus.
Assay [4] is filed under the species Oryctolagus cuniculus. The assay is described as §3. In kind it is functional.
A short description of assay [5]: (§4) Antagonist activity at voltage dependent L-type calcium channel in New Zealand white rabbit sigmoid colon circular smooth muscle strip assessed as induction of relaxation response in presence of Ca2+-activated potassium channel blocker tetraethylammonium. The format is functional, Oryctolagus cuniculus. More on the design: scale not given: the % may be the effect or the level left.

Assay [6] is filed under the species Oryctolagus cuniculus. The description is as §4. In kind it is functional.

With `CCOC(=O)C1=C(C)NC2=C(C(=O)C(C)(C)CC2)C1c1cc(C(F)(F)F)cc(Cl)c1F` (stereo not drawn), in assay [1], the Activity result was “Dose-dependent effect”. The pD2 in assay [2] was found to be 5.06. In assay [3], the Emax (in general, the greatest response seen or fitted, relative to the assay's reference) turned out to be 23%.

With `CC1=C(C(=O)OCC(C)C)C(c2cc(C(F)(F)F)cc(Cl)c2F)C2=C(CC(C)(C)CC2=O)N1` (stereo not drawn), in assay [1], the Activity result was “Dose-dependent effect” and the pD2 result was “inactive”. Further, in assay [4], the Emax result was “inactive”.

As to `COCCOC(=O)C1=C(C)NC2=C(C(=O)C(C)(C)CC2)C1c1cc(C(F)(F)F)cc(Cl)c1F` (stereo not drawn), in assay [1], the Activity entry is “Dose-dependent effect”. Moreover, the pD2 in assay [2] is reported as 4.89. The Emax in assay [3] amounted to 43.7%.

Regarding `CC1=C(C(=O)OCc2ccccc2)C(c2cc(C(F)(F)F)cc(Cl)c2F)C2=C(CC(C)(C)CC2=O)N1` (stereo not drawn), in assay [1], the Activity result is “Dose-dependent effect” and the pD2 entry was “inactive”. In assay [4], the Emax entry was “inactive”.

Consider `CC1(C)CC(=O)C2=C(C1)NC1=C(C(=O)OC1)C2c1cc(C(F)(F)F)cc(Cl)c1F` (stereo not drawn), for which, in assay [1], the Activity entry was “Dose-dependent effect” and the pD2 entry was “inactive”. Besides, the Emax entry in assay [4] was “inactive”.

For the compound `COCCOC(=O)C1=C(C)NC2=C(C(=O)CC(C)(C)C2)C1c1cc(C(F)(F)F)cc(Cl)c1F` (stereo not drawn), in assay [1], the Activity entry is “Dose-dependent effect”. The pD2 in assay [2] turned out to be 5.11. The maximum response (Emax) in assay [3] was 45%.

On to `COC(=O)C1=C(C)NC2=C(C(=O)C(C)(C)CC2)C1c1cc(C(F)(F)F)cc(Cl)c1F` (stereo not drawn), for which the Activity in assay [5] is 17.19%; in assay [1], “Dose-dependent effect”. Further, the pD2 in assay [2] is reported as 4.94. Also, the Emax in assay [3] was 17.2%.

With `CC1=C(C(=O)OC(C)(C)C)C(c2cc(C(F)(F)F)cc(Cl)c2F)C2=C(CCC(C)(C)C2=O)N1` (stereo not drawn), in assay [1], the Activity result was “Dose-dependent effect” and the pD2 result was “inactive”. Moreover, in assay [4], the Emax entry is “inactive”.

On to `CC1=C(C(=O)OCc2ccccc2)C(c2cc(C(F)(F)F)cc(Cl)c2F)C2=C(CCC(C)(C)C2=O)N1` (stereo not drawn), for which, in assay [1], the Activity entry was “Dose-dependent effect” and the pD2 entry is “inactive”. In assay [4], the Emax entry was “inactive”.

Turning to `CC1=C(C(=O)OCC(C)C)C(c2cc(C(F)(F)F)cc(Cl)c2F)C2=C(CCC(C)(C)C2=O)N1` (stereo not drawn), in assay [1], the Activity entry was “Dose-dependent effect” and the pD2 result was “inactive”. Also, the Emax result in assay [4] is “inactive”.

For the compound `COC(=O)C1=C(C)NC2=C(C(=O)CC(C)(C)C2)C1c1cc(C(F)(F)F)cc(Cl)c1F` (stereo not drawn), the Activity entry in assay [1] was “Dose-dependent effect”. In assay [2], the pD2 worked out at 4.84. In addition, in assay [3], the maximal response (Emax) amounted to 32.2%.

Consider `COC(=O)C1=C(C)NC(C)=C(C(=O)OC)C1c1ccccc1[N+](=O)[O-]` [NIFEDIPINE], for which the Activity entry in assay [1] was “Dose-dependent effect”. Further, in assay [2], the pD2 is recorded as 6.92. Moreover, in assay [3], the Emax amounted to 94%.

As to `CC1(C)CCC2=C(C1=O)C(c1cc(C(F)(F)F)cc(Cl)c1F)C1=C(COC1=O)N2` (stereo not drawn), the outcome in assay [6] was inactive. Moreover, in assay [1], the Activity result was “Dose-dependent effect” and the pD2 result is “inactive”. Also, the Emax result in assay [4] was “inactive”.

Take `C=CCOC(=O)C1=C(C)NC2=C(C(=O)CC(C)(C)C2)C1c1cc(C(F)(F)F)cc(Cl)c1F` (stereo not drawn): in assay [1], the Activity result was “Dose-dependent effect” and the pD2 entry was “inactive”. Moreover, the Emax entry in assay [4] was “inactive”.

Turning to `CC1=C(C(=O)OC(C)(C)C)C(c2cc(C(F)(F)F)cc(Cl)c2F)C2=C(CC(C)(C)CC2=O)N1` (stereo not drawn), in assay [1], the Activity entry is “Dose-dependent effect” and the pD2 result was “inactive”. Besides, in assay [4], the Emax entry was “inactive”.

Turning to `CCOC(=O)C1=C(C)NC2=C(C(=O)CC(C)(C)C2)C1c1cc(C(F)(F)F)cc(Cl)c1F` (stereo not drawn), the Activity entry in assay [1] was “Dose-dependent effect”. For the same compound, in assay [2], the pD2 was determined as 4.74. Also, the Emax in assay [3] was 22.8%.

On to `C=CCOC(=O)C1=C(C)NC2=C(C(=O)C(C)(C)CC2)C1c1cc(C(F)(F)F)cc(Cl)c1F` (stereo not drawn), for which, in assay [1], the Activity result was “Dose-dependent effect” and the pD2 result was “inactive”. Besides, the Emax entry in assay [4] was “inactive”.
